The structures appear in SMILES notation.

The series in a line: Toxicity liver stage against HepG2, at 10uM. The class given is cell-based. More on the design: test concentration 10 uM, cell line HepG2-A16-CD81EGFP. Particulars: human, HepG2-A16-CD81EGFP cells; read-out: INHIBITION
The method in brief: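 Uninfected HepG2-A16-CD81EGFP cells, 3 × 10^3 per well, 1536-well, plated on prespotted compound at 10 μM final, parasite-free screening media added to match infected plates; puromycin 10 μM positive, DMSO 0.5% negative; run in parallel with 48 h PbLuc assay at 37 °C, 5% CO2; viability by CellTiter-Glo luminescence, normalized to controls.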

With `Cc1cc(C(=O)NCc2ccnc(OCC(F)(F)F)c2)on1`, the cytotoxicity at 10 µM is -9.63%.

As for `O=C(CN1CCC(c2cccc(F)c2)C1)NCC(F)(F)F` (stereo unspecified), the cytotoxicity at 10 µM was -10.4%.

As to `CN1CCN(c2nccc(-c3cncnc3C3CCCCC3)n2)CC1`, the cytotoxicity at 10 µM was -4.33%.

As for `c1[nH]c(CC2CCCC2)nc1CN1CCCC2(CCOC2)C1` (stereo unspecified), the cytotoxicity at 10 µM is -9.12%.

For the compound `CN(C(=O)C1CCN(Cc2cnc3ccccn23)CC1)c1ccccc1`, the cytotoxicity at 10 µM is 38.9%.

For the compound `CC(=O)NCCCSC1CCCN(c2ccccc2F)C1=O` (stereo unspecified), the cytotoxicity at 10 µM is -0.906%.

As to `CS(=O)(=O)N1CCO[C@H]2[C@@H](Oc3ncccc3F)CC[C@@H]21`, the cytotoxicity at 10 µM was -2.54%.

`N#Cc1ccc(N2CCC(OCCc3ccccc3)CC2)nc1`: the cytotoxicity at 10 µM is -9.67%.

With `Cc1nc(COC[C@H]2CC[C@H]3NCC[C@H]3O2)cs1`, the cytotoxicity at 10 µM was -5.64%.

Take `O=C1CCC2(CCN(Cc3ccoc3)CC2)N1OCc1ccccc1F`: the cytotoxicity at 10 µM was 2.37%.

With `Cn1ncnc1NS(=O)(=O)c1ccc(F)cc1`, the cytotoxicity at 10 µM worked out at 7.66%.

For the compound `C[C@@H](NC(=O)c1cnccn1)c1c(-c2ccc(F)cc2)noc1C(=O)O`, the cytotoxicity at 10 µM was 1.02%.

As to `CN(CCOc1ccccc1F)C1CCOC1=O` (stereo unspecified), the cytotoxicity at 10 µM was -147%.

Regarding `O=C(NCCc1cc(N2CCOCC2)nc(NC2CC2)n1)C1CCCO1` (stereo unspecified), the cytotoxicity at 10 µM amounted to 2.61%.

`CCc1nc(C(=O)N2CC(C(C)C)Nc3ccccc32)c[nH]1` (stereo unspecified): the cytotoxicity at 10 µM was -0.0979%.

For `Cn1cnc2c1CCN(CC(=O)NC1CCCCNC1=O)C2` (stereo unspecified), the cytotoxicity at 10 µM is -5.97%.

For the compound `CC(C)CC(=O)N1C[C@H]2CCCN(S(=O)(=O)c3ccc(Cl)s3)[C@H]2C1`, the cytotoxicity at 10 µM is -1.63%.

As for `Cc1nc(C2CCN(C(=O)CO)CC2)cc(N2CCOCC2)n1`, the cytotoxicity at 10 µM is -12.2%.

With `COc1cccc(N2CC3(CCN(C(=O)NC(C)C)C3)CC2=O)c1` (stereo unspecified), the cytotoxicity at 10 µM was determined as 3.52%.

With `CN1CCN(CC2(O)CCCN(C(=O)Cc3cccc(O)c3)CC2)CC1` (stereo unspecified), the cytotoxicity at 10 µM is -4.86%.

Turning to `NC(=O)CC1CCN(S(=O)(=O)c2cnn(-c3ccccc3)c2)CC1`, the cytotoxicity at 10 µM stood at 12%.

On to `CN(C)C(=O)N1CCN(C(=O)C(c2ccccc2F)N(C)C)CC1` (stereo unspecified), for which the cytotoxicity at 10 µM is -0.665%.

`Cc1nnc(NCCc2coc(-c3ccccc3)n2)c(C#N)c1C`: the cytotoxicity at 10 µM is -14.3%.

Turning to `CCN(CC)S(=O)(=O)NCc1ccc(-c2ccc(C(N)=O)c(C)n2)cc1`, the cytotoxicity at 10 µM amounted to 2.77%.

As to `CS(=O)(=O)N[C@@H]1CN(C(=O)c2ccccn2)[C@@H]2CCCO[C@@H]21`, the cytotoxicity at 10 µM is 4.3%.

Take `CCN(Cc1cnn(C)c1)S(=O)(=O)c1ccc(NC(C)=O)cc1`: the cytotoxicity at 10 µM was 3.59%.

Regarding `CCc1c(C)nc2n(c1=O)CC(C(=O)Nc1nc3c(s1)CCCC3)CS2` (stereo unspecified), the cytotoxicity at 10 µM stood at 2.17%.

On to `O=C1CC(c2ccc(F)c(F)c2)c2snc(C(=O)O)c2N1` (stereo unspecified), for which the cytotoxicity at 10 µM was 6.95%.

In the case of `CCCNC(=O)Cn1nc(C)c2cnn(C(C)(C)C)c2c1=O`, the cytotoxicity at 10 µM was -3.57%.

Take `CCc1ccc(CNC(=O)N2CCN(Cc3cc(C)on3)CC2)s1`: the cytotoxicity at 10 µM is -7.03%.

Take `CSc1sc(NC(=O)Cc2c(C)nc(C)[nH]c2=O)nc1C`: the cytotoxicity at 10 µM was -1.29%.

As for `Cc1cc(C)nc(NCCSc2cnn[nH]2)n1`, the cytotoxicity at 10 µM was 3.22%.

Turning to `CCc1nc(CN2CCCN(c3ncnc4sccc34)CC2)no1`, the cytotoxicity at 10 µM was 59.9%.

In the case of `NCCC1CN(Cc2cnc3c(-c4ccccc4)cnn3c2)CCO1` (stereo unspecified), the cytotoxicity at 10 µM is -3.92%.

Take `O=C(c1cnc(NCc2sccc2Br)c(Cl)c1)N1CCCCC1`: the cytotoxicity at 10 µM was determined as 6.36%.

`CC(C)Cn1ccc2c(NC(=O)c3n[nH]c4c3CCC4)cccc21`: the cytotoxicity at 10 µM came out at 7.33%.

Turning to `N#Cc1cccnc1Oc1cc(F)c(CN2CCCC2)c(Cl)c1`, the cytotoxicity at 10 µM was -13.9%.

For the compound `COCCN1C[C@@H]2CN(c3cnccn3)C[C@@H]2C1=O`, the cytotoxicity at 10 µM was -104%.

As for `CCOc1ccccc1C(=O)NC(CC(=O)O)c1cccs1` (stereo unspecified), the cytotoxicity at 10 µM is -11.4%.

As for `CCn1nc(C)cc1NC(=O)CCn1nc(C)c2ccccc21`, the cytotoxicity at 10 µM amounted to 4.98%.

With `Cc1ccc(OCCC(=O)N2CCN(c3cnccn3)CC2)cc1C`, the cytotoxicity at 10 µM was -12.2%.

With `COc1ccc(-n2ccc(CNCc3cccc(OC)c3)n2)cc1`, the cytotoxicity at 10 µM came to 3.12%.

With `CN(Cc1cccc(CCN)c1)Cc1cccc2ncccc12`, the cytotoxicity at 10 µM is 7.82%.

Take `COc1cccc2c1OCC(CNc1cc(N)nc(SC)n1)C2` (stereo unspecified): the cytotoxicity at 10 µM came out at 3.37%.

Consider `Cc1nn(CC(O)CN2CCC(C)CC2)c(=O)c(C#N)c1C` (stereo unspecified), for which the cytotoxicity at 10 µM came out at 5.84%.

In the case of `CC(=O)c1cccc(OCCCC(=O)N(C)CC(N)=O)c1`, the cytotoxicity at 10 µM is 17.3%.

`Cn1cc(N2C[C@@H]3CN(S(=O)(=O)C4CC4)C[C@@H]3C2=O)cn1`: the cytotoxicity at 10 µM was 1.86%.

On to `CC(C)S(=O)(=O)N1CCC(c2[nH]ncc2S(C)(=O)=O)C1` (stereo unspecified), for which the cytotoxicity at 10 µM is -21.5%.

As for `N#Cc1cccnc1N1CCC2(CCCN(C3CCOCC3)C2=O)C1` (stereo unspecified), the cytotoxicity at 10 µM is -9.21%.

As for `NC(=O)c1cccc(CC2CCN(C(=O)CO)C2)c1` (stereo unspecified), the cytotoxicity at 10 µM is -23.7%.

As to `Cc1c(Cl)cc(C(=O)N(CCO)Cc2nccn2C)cc1Cl`, the cytotoxicity at 10 µM amounted to 2.66%.

As for `Cc1ccc(-c2nc(CNCC3CN(C)CCO3)co2)c(C)c1` (stereo unspecified), the cytotoxicity at 10 µM was -16.4%.

On to `O=C(c1cc2c(s1)CCOC2)N1CCCC1Cn1cccn1` (stereo unspecified), for which the cytotoxicity at 10 µM is -2.06%.

Take `NC(=O)c1nc(CC(=O)Nc2cccc(C(F)(F)F)c2)no1`: the cytotoxicity at 10 µM is 0.493%.

In the case of `CCc1nccn1C1CCCN(C(=O)CCCc2ccccn2)C1` (stereo unspecified), the cytotoxicity at 10 µM was -18.7%.

On to `CC(NC(=O)CSCC#N)c1cccc(NC(=O)c2ccccc2)c1` (stereo unspecified), for which the cytotoxicity at 10 µM is -1.79%.

Turning to `Cc1ccc(C(C)NC(=O)CNCCn2cccn2)cc1C` (stereo unspecified), the cytotoxicity at 10 µM was -6.63%.

As for `Cc1cccc(-c2nc(C)nn2CC(=O)NCC(C)C)c1`, the cytotoxicity at 10 µM was -27.9%.

On to `CC(C)Cn1cnnc1C1CCCN1C(=O)OC(C)(C)C` (stereo unspecified), for which the cytotoxicity at 10 µM came to 0.514%.

With `CC(C)Oc1cccc(CN2CCC(c3n[nH]c4ncccc34)CC2)c1`, the cytotoxicity at 10 µM was -6.15%.

As to `CNC(=O)c1cccnc1Oc1ccccc1`, the cytotoxicity at 10 µM was 2.84%.

In the case of `CC(C)S(=O)(=O)N1CCCC(c2nccn2Cc2cccnc2)C1` (stereo unspecified), the cytotoxicity at 10 µM is 3.72%.

Consider `CCC[C@H]1CN(Cc2ccc(N(C)C)nc2)C[C@@H]1NS(=O)(=O)CC`, for which the cytotoxicity at 10 µM is -11.9%.

Take `CN1CC2(CCN(C(=O)c3cccc(-n4cccn4)c3)CC2)OC1=O`: the cytotoxicity at 10 µM turned out to be 4.5%.

`Cc1nocc1C(=O)N1CCCC2(CCN(c3ccsc3)C2=O)C1` (stereo unspecified): the cytotoxicity at 10 µM is -129%.

For the compound `Cc1cc(=O)[nH]cc1C(=O)N1Cc2ccccc2N(C)CC1C` (stereo unspecified), the cytotoxicity at 10 µM is 0.305%.

Take `CN(CCNC(=O)N1CCCC1)C(=O)OC(C)(C)C`: the cytotoxicity at 10 µM turned out to be 3.97%.

Consider `COc1ccc(CN2C[C@@H]3CN(Cc4ccoc4)C[C@@H]3C2=O)cc1`, for which the cytotoxicity at 10 µM is -8.37%.

`Cc1ccc(C(=O)N(C)CC(=O)N2CCCC2)c(C)c1`: the cytotoxicity at 10 µM is -0.705%.

In the case of `O=C(c1cccc(Cn2ccnc2)c1)N1CCCC(n2cccn2)C1` (stereo unspecified), the cytotoxicity at 10 µM is -0.603%.

As to `Cc1oncc1NS(=O)(=O)c1c[nH]c2ncccc12`, the cytotoxicity at 10 µM is -7.49%.
